Assay results reported in ChEMBL document CHEMBL1124128, “Angiotensin-converting enzyme inhibitors. Mercaptan, carboxyalkyl dipeptide, and phosphinic acid inhibitors incorporating 4-substituted prolines” (J Med Chem, 1988).
Several values for one entry are separate records, joined by “and”; a condition that tells them apart may be missing. Identical values can stand only once.

How the values were obtained:
[1] = molecular target: T1, Angiotensin-converting enzyme (Rattus norvegicus, UniProt P47820); test: In vitro inhibitory activity against angiotensin I converting enzyme of rats.; details: read-out: I50
T1 sequence (P47820 whole entry): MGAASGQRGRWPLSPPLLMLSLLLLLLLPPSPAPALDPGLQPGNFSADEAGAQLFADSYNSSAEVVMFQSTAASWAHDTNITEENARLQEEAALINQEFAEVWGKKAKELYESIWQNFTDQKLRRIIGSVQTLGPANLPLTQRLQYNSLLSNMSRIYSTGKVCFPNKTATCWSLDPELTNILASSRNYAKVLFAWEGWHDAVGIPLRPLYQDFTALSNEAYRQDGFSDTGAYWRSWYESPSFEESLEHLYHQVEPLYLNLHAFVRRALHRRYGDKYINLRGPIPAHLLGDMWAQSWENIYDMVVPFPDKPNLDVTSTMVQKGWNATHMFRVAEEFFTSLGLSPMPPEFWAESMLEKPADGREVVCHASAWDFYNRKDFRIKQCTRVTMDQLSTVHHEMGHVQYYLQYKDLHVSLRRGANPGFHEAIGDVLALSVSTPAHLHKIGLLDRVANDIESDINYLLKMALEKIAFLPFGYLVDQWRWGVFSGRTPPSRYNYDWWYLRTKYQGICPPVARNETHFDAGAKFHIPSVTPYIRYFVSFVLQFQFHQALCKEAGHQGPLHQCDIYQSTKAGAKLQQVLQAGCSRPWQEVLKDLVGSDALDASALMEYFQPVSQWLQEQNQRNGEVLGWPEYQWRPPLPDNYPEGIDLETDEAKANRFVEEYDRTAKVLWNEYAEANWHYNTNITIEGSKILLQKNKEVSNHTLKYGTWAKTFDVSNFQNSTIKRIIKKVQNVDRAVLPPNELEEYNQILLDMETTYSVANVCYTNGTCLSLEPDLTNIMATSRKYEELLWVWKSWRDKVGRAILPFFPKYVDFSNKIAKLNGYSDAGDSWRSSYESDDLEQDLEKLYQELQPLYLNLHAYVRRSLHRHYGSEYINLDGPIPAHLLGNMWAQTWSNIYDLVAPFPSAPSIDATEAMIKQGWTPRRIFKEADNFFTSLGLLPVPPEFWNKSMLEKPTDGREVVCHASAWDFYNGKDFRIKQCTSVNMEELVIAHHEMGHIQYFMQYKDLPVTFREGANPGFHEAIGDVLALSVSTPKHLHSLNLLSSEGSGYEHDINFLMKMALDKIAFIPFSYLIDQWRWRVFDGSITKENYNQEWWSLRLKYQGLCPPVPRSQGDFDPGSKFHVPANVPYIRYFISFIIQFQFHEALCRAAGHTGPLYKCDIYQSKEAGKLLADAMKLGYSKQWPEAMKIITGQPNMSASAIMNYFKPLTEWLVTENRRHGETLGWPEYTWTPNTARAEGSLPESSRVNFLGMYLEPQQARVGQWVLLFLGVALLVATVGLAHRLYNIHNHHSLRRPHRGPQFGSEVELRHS

Rattus norvegicus [2] = test: % Inhibition of angiotensin-I induced pressor response in normotensive rats after peroral dosing of 5 umol/kg; format: functional; details: po
Summary of the method: (§1)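 Conscious, unrestrained catheterized male Sprague–Dawley rats (225–275 g) had direct aortic pressure recording. Baseline pressor responses were taken to AI (310 ng/kg iv) and AII (100 ng/kg iv). Compound was given orally in water, 5% NaHCO3 or 1% agar suspension. AI and AII responses were then tracked up to 280 min. Maximum % inhibition is the mean response of four animals per dose.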

Rattus norvegicus [3] = test: % Inhibition of angiotensin-I induced pressor response in normotensive rats after peroral dosing of 1.5 umol/kg; format: functional; details: po; summary of the method: as §1
Rattus norvegicus [4] = test: % Inhibition of angiotensin-I induced pressor response in normotensive rats after peroral dosing of 0.5 umol/kg; format: functional; details: po; summary of the method: as §1
Rattus norvegicus [5] = test: % Inhibition of angiotensin-I induced pressor response in normotensive rats after intravenous dosing of 0.15 umol/kg; format: functional
Summary of the method: (§2)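 Conscious, unrestrained male Sprague–Dawley rats (225–275 g) with indwelling aortic and vena caval catheters, allowed at least 2 weeks of recovery. Aortic pressure recorded directly. Baseline pressor responses to AI (310 ng/kg iv) and AII (100 ng/kg iv) were taken first. Compound was given iv in 0.1 mL water or 5% NaHCO3, and responses were followed for up to 70 min. Maximum % inhibition is the mean of four animals per dose.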

Rattus norvegicus [6] = test: % Inhibition of angiotensin-I induced pressor response in normotensive rats after intravenous dosing of 5 umol/kg; format: functional; summary of the method: as §2
[7] = molecular target: T2, Angiotensin-converting enzyme (Rattus norvegicus) (UniProt P47820); test: In vitro inhibition of rat Angiotensin I converting enzyme
T2 sequence (whole entry): T1 sequence (P47820 whole entry)

Rattus norvegicus [8] = test: % Inhibition of angiotensin-I induced pressor response in normotensive rats after intravenous dosing of 0.05 umol/kg; format: functional
Summary of the method: (§3)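 Male Sprague–Dawley rats (225–275 g) fitted with indwelling abdominal aorta and vena cava catheters, recovered at least 2 weeks, then tested conscious and unrestrained. Aortic pressure was recorded directly. Pressor responses to AI (310 ng/kg iv) and AII (100 ng/kg iv) were taken before dosing. Compound was given iv in water or 5% NaHCO3, and responses were followed up to 70 min. Maximum % inhibition is the mean of four animals per dose.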

Rattus norvegicus [9] = test: % Inhibition of angiotensin-I induced pressor response in normotensive rats after intravenous dosing of 0.5 umol/kg; format: functional; summary of the method: as §2
Rattus norvegicus [10] = test: % Inhibition of angiotensin-I induced pressor response in normotensive rats after intravenous dosing of 1.5 umol/kg; format: functional; summary of the method: as §2
Rattus norvegicus [11] = test: % Inhibition of angiotensin-I induced pressor response in normotensive rats after peroral dosing of 15 umol/kg; format: functional; details: po; summary of the method: as §1
Rattus norvegicus [12] = test: % Inhibition of angiotensin-I induced pressor response in normotensive rats after intravenous dosing of 0.015 umol/kg; format: functional; summary of the method: as §3
Rattus norvegicus [13] = test: % Inhibition of angiotensin-I induced pressor response in normotensive rats after peroral dosing of 50 umol/kg; format: functional; details: po; summary of the method: as §1
[14] = molecular target: T2, Angiotensin-converting enzyme (Rattus norvegicus); test: Evaluated for inhibition of Angiotensin I converting enzyme in rat; format: functional; details: concentration not given here

IC50 [1] [nM]	Compound	inhibition in vivo at 0.15 µmol/kg (Rattus norvegicus [5]) [%]	inhibition in vivo at 0.05 µmol/kg (Rattus norvegicus [8]) [%]	other results
2	C[C@H]1C[C@@H](C(=O)O)N(C(=O)[C@H](C)CS)C1	–	–	–
–	CCOC(=O)[C@H](CCc1ccccc1)N[C@@H](C)C(=O)N1CCC[C@H]1C(=O)O	–	–	inhibition in vivo at 5 µmol/kg (Rattus norvegicus [2]): 83%; inhibition in vivo at 1.5 µmol/kg (Rattus norvegicus [3]): 84%; inhibition in vivo at 0.5 µmol/kg (Rattus norvegicus [4]): 50%
–	O=C(O)[C@@H]1C[C@@H](Sc2ccccc2)CN1C(=O)CP(=O)(O)CCCCc1ccccc1	19	20	inhibition in vivo at 5 µmol/kg (Rattus norvegicus [6]): 78%; T50 [7]: 17 nM; inhibition in vivo at 0.5 µmol/kg (Rattus norvegicus [9]): 48%; inhibition in vivo at 1.5 µmol/kg (Rattus norvegicus [10]): 69%
–	CS[C@H]1C[C@@H](C(=O)O)N(C(=O)CP(=O)(O)CCCCc2ccccc2)C1	29	–	T50 [7]: 32 nM; inhibition in vivo at 0.5 µmol/kg (Rattus norvegicus [9]): 69%; inhibition in vivo at 1.5 µmol/kg (Rattus norvegicus [10]): 89%
46	C[C@H](CS)C(=O)N1C[C@@H]([S+]([O-])c2ccccc2)C[C@H]1C(=O)O (stereo partly drawn)	–	–	–
2	C[C@H](N[C@@H](CCc1ccccc1)C(=O)O)C(=O)N1C[C@@H](Sc2ccccc2)C[C@H]1C(=O)O	85	43	inhibition in vivo at 5 µmol/kg (Rattus norvegicus [2]): 67%; inhibition in vivo at 15 µmol/kg (Rattus norvegicus [11]): 78%; inhibition in vivo at 1.5 µmol/kg (Rattus norvegicus [3]): 31%; inhibition in vivo at 0.5 µmol/kg (Rattus norvegicus [4]): 23%; inhibition in vivo at 0.015 µmol/kg (Rattus norvegicus [12]): 20%
2.9	C[C@H](CS)C(=O)N1CC2(C[C@H]1C(=O)O)OCCO2	–	–	–
7.2	COC1(OC)C[C@@H](C(=O)O)N(C(=O)[C@H](C)CS)C1	–	–	–
2	C[C@H](CS)C(=O)N1C[C@@H](C2CCCCC2)C[C@H]1C(=O)O	–	–	–
5	C[C@H](N[C@@H](CCc1ccccc1)C(=O)O)C(=O)N1C[C@@H](c2ccccc2)C[C@H]1C(=O)O	–	–	–
–	O=C(O)[C@@H]1CC2(CN1C(=O)CP(=O)(O)CCCCc1ccccc1)SCCS2	80	47	inhibition in vivo at 5 µmol/kg (Rattus norvegicus [2]): 28%; inhibition in vivo at 15 µmol/kg (Rattus norvegicus [11]): 74%; T50 [7]: 4 nM and 2 nM; inhibition in vivo at 50 µmol/kg (Rattus norvegicus [13]): 94%; inhibition in vivo at 0.015 µmol/kg (Rattus norvegicus [12]): 20%; inhibition in vivo at 0.5 µmol/kg (Rattus norvegicus [9]): 90%
16	C[C@H](CS)C(=O)N1CC(=O)C[C@H]1C(=O)O	–	–	–
28	C[C@H](CS)C(=O)N1C[C@@H](S(=O)(=O)c2ccccc2)C[C@H]1C(=O)O	–	–	–
5	C[C@H](N[C@@H](CCc1ccccc1)C(=O)O)C(=O)N1C[C@@H](C2CCCCC2)C[C@H]1C(=O)O	92	48	inhibition in vivo at 0.015 µmol/kg (Rattus norvegicus [12]): 21%
–	O=C(O)[C@@H]1C[C@@H](c2ccccc2)CN1C(=O)CP(=O)(O)CCCCc1ccccc1	37	17	T50 [7]: 120 nM; inhibition in vivo at 0.5 µmol/kg (Rattus norvegicus [9]): 76%
30	C[C@H](CS)C(=O)N1C[C@@H](c2ccccc2)C[C@H]1C(=O)O	–	–	–
17	C[C@H](CS)C(=O)N1C[C@@H](Sc2ccc(F)cc2)C[C@H]1C(=O)O	–	–	–
96	C[C@H](CS)C(=O)N1C[C@@H](Sc2ccc3ccccc3c2)C[C@H]1C(=O)O	–	–	–
–	O=C(O)[C@@H]1C[C@H](Cc2ccccc2)CN1C(=O)CP(=O)(O)CCCCc1ccccc1	–	–	T50 [7]: 10 nM

IC50 [1] [nM]	Compound	inhibition in vivo at 0.15 µmol/kg (Rattus norvegicus [5]) [%]	inhibition in vivo at 0.05 µmol/kg (Rattus norvegicus [8]) [%]	other results
–	O=C(O)[C@@H]1C[C@H](C2CCCCC2)CN1C(=O)CP(=O)(O)CCCCc1ccccc1	73	26	inhibition in vivo at 5 µmol/kg (Rattus norvegicus [2]): 13%; T50 [7]: 7 nM; inhibition [14]: 72%; inhibition in vivo at 0.5 µmol/kg (Rattus norvegicus [9]): 84%
8.6	C[C@H](CS)C(=O)N1C[C@@H](O)C[C@H]1C(=O)O	–	–	–
5	CS[C@@H]1C[C@@H](C(=O)O)N(C(=O)[C@H](C)N[C@@H](CCc2ccccc2)C(=O)O)C1	77	69	inhibition in vivo at 0.015 µmol/kg (Rattus norvegicus [12]): 29%
97	C[C@H](CS)C(=O)N1C[C@@H](Oc2ccccc2)C[C@H]1C(=O)O	–	–	–
–	C[C@H](N[C@@H](CCc1ccccc1)C(=O)O)C(=O)N1CCC[C@H]1C(=O)O [ENALAPRILAT ANHYDROUS]	90	67	inhibition in vivo at 5 µmol/kg (Rattus norvegicus [2]): 46%; inhibition in vivo at 15 µmol/kg (Rattus norvegicus [11]): 85%; inhibition in vivo at 0.015 µmol/kg (Rattus norvegicus [12]): 11%
8	C[C@H](CS)C(=O)N1C[C@@H](Sc2ccccc2)C[C@H]1C(=O)O [ZOFENOPRILAT]	–	–	–
–	O=C(O)[C@@H]1C[C@H](c2ccccc2)CN1C(=O)CP(=O)(O)CCCCc1ccccc1	69	16	T50 [7]: 7 nM; inhibition in vivo at 0.5 µmol/kg (Rattus norvegicus [9]): 97%
13	C[C@H](CS)C(=O)N1C[C@@H](Oc2ccc3ccccc3c2)C[C@H]1C(=O)O	–	–	–
12	CO[C@@H]1C[C@@H](C(=O)O)N(C(=O)[C@H](C)CS)C1	–	–	–
2.8	CO[C@H]1C[C@@H](C(=O)O)N(C(=O)[C@H](C)CS)C1	–	–	–
–	CS[C@@H]1C[C@@H](C(=O)O)N(C(=O)CP(=O)(O)CCCCc2ccccc2)C1	27	44	T50 [7]: 29 nM; inhibition in vivo at 0.015 µmol/kg (Rattus norvegicus [12]): 7%; inhibition in vivo at 0.5 µmol/kg (Rattus norvegicus [9]): 79%
–	CCOC(=O)[C@H](CCc1ccccc1)N[C@@H](C)C(=O)N1C[C@@H](Sc2ccccc2)C[C@H]1C(=O)O	–	–	inhibition in vivo at 5 µmol/kg (Rattus norvegicus [2]): 86%; inhibition in vivo at 1.5 µmol/kg (Rattus norvegicus [3]): 81%; inhibition in vivo at 0.5 µmol/kg (Rattus norvegicus [4]): 29%
–	CO[C@H]1C[C@@H](C(=O)O)N(C(=O)CP(=O)(O)CCCCc2ccccc2)C1	55	16	T50 [7]: 60 nM; inhibition in vivo at 0.5 µmol/kg (Rattus norvegicus [9]): 90%
26	C[C@H](CS)C(=O)N1C[C@H](O)C[C@H]1C(=O)O	–	–	–
–	O=C(O)[C@@H]1C[C@H](Sc2ccccc2)CN1C(=O)CP(=O)(O)CCCCc1ccccc1	27	–	inhibition in vivo at 5 µmol/kg (Rattus norvegicus [6]): 88%; T50 [7]: 20 nM; inhibition in vivo at 0.5 µmol/kg (Rattus norvegicus [9]): 34%; inhibition in vivo at 1.5 µmol/kg (Rattus norvegicus [10]): 65%
6.5	C[C@H](CS)C(=O)N1CC2(C[C@H]1C(=O)O)SCCS2	–	–	–
11	C[C@H](CS)C(=O)N1C[C@@H](Sc2ccc(Cl)cc2)C[C@H]1C(=O)O	–	–	–
3	CS[C@H]1C[C@@H](C(=O)O)N(C(=O)[C@H](C)CS)C1	–	–	–
2	C[C@H](N[C@@H](CCc1ccccc1)C(=O)O)C(=O)N1C[C@H](Sc2ccccc2)C[C@H]1C(=O)O	–	94	inhibition in vivo at 0.015 µmol/kg (Rattus norvegicus [12]): 57%
